Laboratory results: ChEMBL document CHEMBL1135939, “Studies on the synthesis and opioid agonistic activities of mitragynine-related indole alkaloids: discovery of opioid agonists structurally different from other opioid ligands” (J Med Chem, 2002)
Active and inactive are the calls of the source. The rule behind the calls is not given here.

Experiments:
Cavia porcellus [1] = species: Cavia porcellus; experiment: Relative inhibitory activity expressed as the percentage of the maximum inhibition by the compound against that of morphine; non specific; type: functional
Cavia porcellus [2] = species: Cavia porcellus; experiment: activity evaluated by its ability to inhibit the electrically induced twitch contraction in guinea pig ileum, which is reversed by naloxone (300 nM); non specific; type: functional
How it was run: (§1)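 Ileum from male Dunkin-Hartley guinea pigs (300–400 g) in bath at 37 °C bubbled with 95% O2/5% CO2. Tissue suitability checked with acetylcholine 3 μM. Transmural stimulation at 0.2 Hz, 0.3 ms, supramaximal voltage, isotonic recording. Cumulative concentration–response curves over 100 pM–30 μM. Twitch height measured before and after drug. Mean ± SEM from five to six animals.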

Cavia porcellus [3] = species: Cavia porcellus; experiment: Relative potency expressed as the percentage of the pD2 value against that of morphine; non specific; type: functional
Cavia porcellus [4] = species: Cavia porcellus; experiment: % maximum inhibition is elicited when the response reaches plateau, calculated regarding electrically induced contraction in guinea pig ileum as 100%; non specific; type: functional; how it was run: as §1
Cavia porcellus [5] = species: Cavia porcellus; experiment: activity evaluated by its ability to inhibit the electrically induced twitch contraction in guinea pig ileum, which is reversed by naloxone (300 nM)(P < 0.001); type: functional; how it was run: as §1
Cavia porcellus [6] = species: Cavia porcellus; experiment: Relative potency expressed as the percentage of the pD2 value against that of morphine; type: functional
Cavia porcellus [7] = species: Cavia porcellus; experiment: % maximum inhibition is elicited when the response reaches plateau, calculated regarding electrically induced contraction in guinea pig ileum as 100%(P < 0.01); type: functional; how it was run: as §1
Cavia porcellus [8] = species: Cavia porcellus; experiment: Relative inhibitory activity expressed as the percentage of the maximum inhibition by the compound against that of morphine; type: functional
Cavia porcellus [9] = species: Cavia porcellus; experiment: % inhibition of twitch contraction at 0.1 uM in electrically stimulated guinea pig ileum preparation; type: functional; how it was run: as §1
[10] = target: Kappa-type opioid receptor (Cavia porcellus, UniProt P41144); experiment: Binding affinity using guinea pig brain membrane preparations, towards Opioid receptor kappa 1 using [3H]- U-69,593 as radioligand
Cavia porcellus [11] = species: Cavia porcellus; experiment: % maximum inhibition is elicited when the response reaches plateau, calculated regarding electrically induced contraction in guinea pig ileum as 100% (P < 0.001); type: functional; how it was run: as §1
Cavia porcellus [12] = species: Cavia porcellus; experiment: activity evaluated by its ability to inhibit the electrically induced twitch contraction in guinea pig ileum, which is reversed by naloxone (300 nM); type: functional; how it was run: as §1
[13] = target: Mu-type opioid receptor (Cavia porcellus) (UniProt P97266); experiment: Relative affinity evaluated for Opioid receptor mu 1
How it was run: (§2)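 From displacement Ki values in guinea pig brain membranes for μ ([3H]DAMGO), δ ([3H]DPDPE) and κ ([3H]U-69593) sites. Ka = 1/Ki. Relative affinity (%) = Ka for the subtype / (Kaμ + Kaδ + Kaκ).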

[14] = test system: Delta-type opioid receptor; experiment: Relative affinity evaluated for Opioid receptor delta 1; conditions: Cavia porcellus; how it was run: as §2
Mu-type opioid receptor = Mu-type opioid receptor (Cavia porcellus, UniProt P97266); experiment: Binding affinity using guinea pig brain membrane preparations, towards Opioid receptor mu 1 using [3H]- DAMGO as radioligand
How it was run: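 Guinea pig whole-brain (minus cerebellum) membranes in 50 mM Tris-HCl pH 7.4 with 1 nM radioligand. [3H]DPDPE incubated 2 h and [3H]DAMGO 1.5 h, both at 25 °C. Nonspecific binding defined with 1 μM naltrindole (DPDPE) or 1 μM DAMGO (DAMGO). GF/B filtration, scintillation counting. 6–9 inhibitor concentrations; Ki by Cheng–Prusoff, given as pKi. 3–5 curves, each in triplicate.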

Cavia porcellus [15] = species: Cavia porcellus; experiment: % maximum inhibition is elicited when the response reaches plateau, calculated regarding electrically induced contraction in guinea pig ileum as 100%; type: functional; how it was run: as §1
Cavia porcellus [16] = species: Cavia porcellus; experiment: % inhibition of twitch contraction in electrically stimulated guinea pig ileum preparation; type: functional; how it was run: as §1
Cavia porcellus [17] = species: Cavia porcellus; experiment: % inhibition of twitch contraction at 3 uM in electrically stimulated guinea pig ileum preparation by; type: functional; how it was run: as §1
Cavia porcellus [18] = species: Cavia porcellus; experiment: activity evaluated by its ability to inhibit the electrically induced twitch contraction in guinea pig ileum, which is reversed by naloxone (300 nM)(P < 0.01); type: functional; how it was run: as §1
Cavia porcellus [19] = species: Cavia porcellus; experiment: activity evaluated by its ability to inhibit the electrically induced twitch contraction in guinea pig ileum, which is reversed by naloxone (300 nM); no effect; type: functional; how it was run: as §1
Cavia porcellus [20] = species: Cavia porcellus; experiment: % maximum inhibition is elicited when the response reaches plateau, calculated regarding electrically induced contraction in guinea pig ileum as 100%; no effect; type: functional; how it was run: as §1
Cavia porcellus [21] = species: Cavia porcellus; experiment: Relative inhibitory activity expressed as the percentage of the maximum inhibition by the compound against that of morphine; no effect; type: functional
Cavia porcellus [22] = species: Cavia porcellus; experiment: Relative potency expressed as the percentage of the pD2 value against that of morphine; no effect; type: functional
Cavia porcellus [23] = species: Cavia porcellus; experiment: activity evaluated by its ability to inhibit the electrically induced twitch contraction in guinea pig ileum, which is reversed by naloxone (300 nM) (P < 0.001); type: functional; how it was run: as §1
Cavia porcellus [24] = species: Cavia porcellus; experiment: % maximum inhibition is elicited when the response reaches plateau, calculated regarding electrically induced contraction in guinea pig ileum as 100%(P < 0.001); type: functional; how it was run: as §1
Cavia porcellus [25] = species: Cavia porcellus; experiment: Effect of Corynantheidine (1 uM) on twitch contraction inhibited by Atropine (0.1 uM) in guinea pig; type: functional
Cavia porcellus [26] = species: Cavia porcellus; experiment: Effect of Corynantheidine (10 uM) on twitch contraction inhibited by morphine (1 uM) in guinea pig (P<0.001); type: functional
Cavia porcellus [27] = species: Cavia porcellus; experiment: Effect of Corynantheidine (10 uM) on twitch contraction inhibited by Verapamil (3 uM) in guinea pig; type: functional
Cavia porcellus [28] = species: Cavia porcellus; experiment: Effect of Corynantheidine (1 uM) on twitch contraction inhibited by Verapamil (3 uM) in guinea pig; type: functional
Cavia porcellus [29] = species: Cavia porcellus; experiment: Effect of Corynantheidine (1 uM) on twitch contraction inhibited by morphine (1 uM) in guinea pig (P<0.05); type: functional
Cavia porcellus [30] = species: Cavia porcellus; experiment: % maximum inhibition is elicited when the response reaches plateau, calculated regarding electrically induced contraction in guinea pig ileum as 100% (P<0.001); type: functional; how it was run: as §1
Cavia porcellus [31] = species: Cavia porcellus; experiment: Effect of Corynantheidine (10 uM) on twitch contraction inhibited by Atropine (0.1 uM) in guinea pig; type: functional

Kappa-type opioid receptor, sequence (P41144 whole entry): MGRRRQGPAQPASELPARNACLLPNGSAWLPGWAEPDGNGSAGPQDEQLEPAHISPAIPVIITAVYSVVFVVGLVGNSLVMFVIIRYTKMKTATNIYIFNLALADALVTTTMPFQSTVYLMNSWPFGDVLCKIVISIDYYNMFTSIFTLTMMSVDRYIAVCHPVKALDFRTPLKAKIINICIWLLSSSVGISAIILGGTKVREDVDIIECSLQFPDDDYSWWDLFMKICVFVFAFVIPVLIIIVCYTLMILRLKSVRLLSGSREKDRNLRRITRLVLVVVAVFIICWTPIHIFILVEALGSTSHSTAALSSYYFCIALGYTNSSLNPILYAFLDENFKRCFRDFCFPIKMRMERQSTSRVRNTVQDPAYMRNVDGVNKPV
Mu-type opioid receptor (Cavia porcellus), sequence (P97266 whole entry): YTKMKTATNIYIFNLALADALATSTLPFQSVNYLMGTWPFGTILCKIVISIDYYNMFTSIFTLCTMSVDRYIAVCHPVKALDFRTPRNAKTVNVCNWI
Mu-type opioid receptor, sequence (P97266 whole entry): as above

## CCOc1cccc2[nH]c3c(c12)CCN1C[C@@H](CC)[C@@H](/C(=C\OC)C(=O)OC)C[C@@H]31
Cavia porcellus [1]
  NS: non specific
Cavia porcellus [2]
  NS: non specific
Cavia porcellus [3]
  NS: non specific
Cavia porcellus [4]
  NS: non specific

## CC[C@@H]1CN2CCc3c([nH]c4cccc(OC(C)C)c34)[C@@H]2C[C@@H]1/C(=C\OC)C(=O)OC
Cavia porcellus [1]
  NS: non specific
Cavia porcellus [2]
  NS: non specific
Cavia porcellus [3]
  NS: non specific
Cavia porcellus [4]
  NS: non specific

## CC[C@@H]1CN2CC[C@@]3(OC)C(=Nc4cccc(OC)c43)[C@@H]2C[C@@H]1/C(=C\OC)C(=O)OC
Cavia porcellus [5]
  pD2: 6.45
Cavia porcellus [6]
  Relative potency: 19%
Cavia porcellus [7]
  Inhibition: 60.9%
Cavia porcellus [8]
  Inhibition: 70%

## CN1[C@@H]2CC[C@H]1C[C@@H](OC(=O)C(CO)c1ccccc1)C2 (stereo partly specified) [ATROPINE]
Cavia porcellus [9]
  Contraction: 3.9%

## CC[C@@H]1CN2CCc3c([nH]c4cccc(O)c34)[C@@H]2C[C@@H]1/C(=C\OC)C(=O)OC
Cavia porcellus [6]
  Relative potency: 41%
[10]
  Ki: 2950 nM
Cavia porcellus [11]
  Inhibition: 49.4%
Cavia porcellus [12]
  pD2: 6.78
Cavia porcellus [8]
  Inhibition: 57%
[13]
  Relative affinity: 99.6%
[14]
  Relative affinity: < 0.1%
Mu-type opioid receptor
  Ki: 12 nM

## CC[C@@H]1CN2CCc3c([nH]c4cccc(OC)c34)[C@H]2C[C@@H]1/C(=C/OC)C(=O)OC
Cavia porcellus [5]
  pD2: 5.4
Cavia porcellus [6]
  Relative potency: 2%
Cavia porcellus [15]
  Inhibition: 85.9%
Cavia porcellus [8]
  Inhibition: 101%

## CC[C@@H]1C[N+]2([O-])CCc3c([nH]c4cccc(OC)c34)[C@@H]2C[C@@H]1/C(=C\OC)C(=O)OC (stereo partly specified)
Cavia porcellus [15]
  Inhibition: -123.5%

## CN1CC[C@]23c4c5ccc(O)c4O[C@H]2[C@@H](O)C=C[C@H]3[C@H]1C5 [MORPHINE]
Cavia porcellus [15]
  Inhibition: 87.2%
Cavia porcellus [16]
  Contraction: 27.4%
Cavia porcellus [8]
  Inhibition: 100%

## COc1ccc(CCN(C)CCCC(C#N)(c2ccc(OC)c(OC)c2)C(C)C)cc1OC (stereo unspecified)
Cavia porcellus [17]
  Contraction: 6.8%

## CC[C@@H]1CN2CCc3c([nH]c4cccc(OC)c34)[C@@H]2C[C@@H]1/C(=C\OC)C(=O)OC
Cavia porcellus [6]
  Relative potency: 26%
[10]
  Ki: 1100 nM
Cavia porcellus [15]
  Inhibition: 83.1%
Cavia porcellus [18]
  pD2: 6.59
Cavia porcellus [8]
  Inhibition: 95%
[13]
  Relative affinity: 88.7%
[14]
  Relative affinity: 10.7%
Mu-type opioid receptor
  Ki: 7.24 nM

## CC[C@@H]1CN2CCc3c([nH]c4cccc(OC(C)=O)c34)[C@@H]2C[C@@H]1/C(=C\OC)C(=O)OC
Cavia porcellus [6]
  Relative potency: 2%
Cavia porcellus [11]
  Inhibition: 33.2%
Cavia porcellus [12]
  pD2: 5.39
Cavia porcellus [8]
  Inhibition: 38%

## CC[C@@H]1CN2CC[C@@]3(OC(C)=O)C(=Nc4cccc(OC)c43)[C@@H]2C[C@@H]1/C(=C\OC)C(=O)OC
Cavia porcellus [6]
  Relative potency: 21%
Cavia porcellus [18]
  pD2: 6.5
Cavia porcellus [11]
  Inhibition: 13.4%
Cavia porcellus [8]
  Inhibition: 15%

## CC[C@@H]1CN2CCc3c([nH]c4cccc(OCOC)c34)[C@@H]2C[C@@H]1/C(=C\OC)C(=O)OC
Cavia porcellus [19]
  NE: inactive
Cavia porcellus [20]
  NE: inactive
Cavia porcellus [21]
  NE: inactive
Cavia porcellus [22]
  NE: inactive

## CC[C@@H]1CN2CC3=C(O)C4C(OC)=CC=CC4N=C3[C@@H]2C[C@@H]1/C(=C\OC)C(=O)OC (stereo partly specified)
Cavia porcellus [5]
  pD2: 6.7
Cavia porcellus [6]
  Relative potency: 34%
Cavia porcellus [15]
  Inhibition: 74.1%
Cavia porcellus [8]
  Inhibition: 85%

## CC[C@@H]1CN2CC[C@]3(Nc4cccc(OC)c4C3=O)[C@@H]2C[C@@H]1/C(=C\OC)C(=O)OC
Cavia porcellus [6]
  Relative potency: 3467%
[10]
  Ki: 79.4 nM
Cavia porcellus [15]
  Inhibition: 83.5%
Cavia porcellus [8]
  Inhibition: 96%
[13]
  Relative affinity: 97.1%
Cavia porcellus [23]
  pD2: 8.71
[14]
  Relative affinity: 2.8%
Mu-type opioid receptor
  Ki: 0.0871 nM

## CCO[C@]12CCN3C[C@@H](CC)[C@@H](/C(=C\OC)C(=O)OC)C[C@H]3C1=Nc1cccc(OC)c12
Cavia porcellus [5]
  pD2: 5.29
Cavia porcellus [24]
  Inhibition: 22.9%
Cavia porcellus [6]
  Relative potency: 1%
Cavia porcellus [8]
  Inhibition: 26%

## CC[C@@H]1CN2CC[C@@]3(O)C(=Nc4cccc(OC)c43)[C@@H]2C[C@@H]1/C(=C\OC)C(=O)OC
Cavia porcellus [6]
  Relative potency: 1071%
[10]
  Ki: 123 nM
Cavia porcellus [15]
  Inhibition: 86.3%
Cavia porcellus [8]
  Inhibition: 99%
[13]
  Relative affinity: 83.3%
Cavia porcellus [23]
  pD2: 8.2
[14]
  Relative affinity: 6.6%
Mu-type opioid receptor
  Ki: 13.5 nM

## CC[C@@H]1CN2CCc3c([nH]c4ccccc34)[C@@H]2C[C@@H]1/C(=C\OC)C(=O)OC [CORYNANRHEIDINE]
Cavia porcellus [25]
  Contraction: 5.7%
Cavia porcellus [26]
  Contraction: 109.2%
[10]
  Ki: 2570 nM
Cavia porcellus [27]
  Contraction: 13.2%
Cavia porcellus [28]
  Contraction: 7%
Cavia porcellus [8]
  Inhibition: -21%
Cavia porcellus [29]
  Contraction: 43%
Cavia porcellus [30]
  Inhibition: -18.1%
[13]
  Relative affinity: 95.8%
[14]
  Relative affinity: 1%
Cavia porcellus [31]
  Contraction: 6.3%
Mu-type opioid receptor
  Ki: 72.4 nM
